According to ChEMBL document CHEMBL1933001, “LDV peptidomimetics equipped with biotinylated spacer-arms: synthesis and biological evaluation on CCRF-CEM cell line” (Bioorg Med Chem Lett, 2012):
Active and inactive are the calls of the source. The calls are words filed in the database; no cut-off is given here.

Assays:
Integrin alpha-4/beta-1 [1] = target: T1, Integrin alpha-4/beta-1 (Homo sapiens, UniProt P05556+P13612); experiment: Inhibition of alpha4beta1 integrin expressed in human CCRF-CEM cells assessed as cell adhesion to fibronectin after 1 hr by fluorimetry analysis; format: cell-based
Procedure, shortened: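 Calcein-prelabelled CCRF-CEM cells (α4β1-expressing T lymphoblast-like line) were added to plates coated with fibronectin (10 µg/mL). Incubation was 1 h at 37 °C with or without increasing compound doses (1–500 µM). Adherent cells were quantified by fluorescence, and IC50 was derived from the inhibition of adhesion.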

HUVEC = experiment: Inhibition of fibronectin adhesion into HUVEC after 1 hr by fluorimetry analysis; format: functional, cell-based; details: Homo sapiens
Integrin alpha-4/beta-1 [2] = target: T1, Integrin alpha-4/beta-1; experiment: Detachment of pre-adhered alpha4beta1 integrin expressed in calcein-labelled human CCRF-CEM cells from fibronectin at 1 to 500 uM after 24 to 48 hrs by MTT assay; format: cell-based
Integrin alpha-4/beta-1 [3] = target: T1, Integrin alpha-4/beta-1; experiment: Binding affinity to alpha4beta1 integrin expressed human CCRF-CEM cells at 100 uM after 24 hrs by alexa-conjugated streptavidin-based microscopy; format: cell-based
Procedure, shortened: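 Fibronectin-coated plates (10 µg/mL). Adherent CCRF-CEM cells were exposed to biotin-conjugated molecules at 100 µM for 24 h and washed extensively. Alexa 568-conjugated streptavidin was then added, and extracellular fluorescence on the cell surface was imaged. Controls were not pre-treated and received only fluorescent streptavidin.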

Integrin alpha-4/beta-1 [4] = target: T1, Integrin alpha-4/beta-1; experiment: Induction of adhesion of alpha4beta1 integrin expressing calcein-labelled human CCRF-CEM cells to neutravidin-coated plates at 0.1 to 10 uM pre-incubated for 2 hrs measured after 1 hr by fluorimetry; format: cell-based
Procedure, shortened: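 Neutravidin-coated plates were pre-treated with biotin-conjugated compound, then calcein-labelled CCRF-CEM cells were added. Adherent cells were quantified by calcein fluorescence. Untreated plates served as control.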

CCRF-CEM = experiment: Cytotoxicity against human CCRF-CEM cells at 200 uM after 24 hrs by propidium iodide-based flow cytometry; format: cell-based
Procedure, shortened: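 CCRF-CEM cells were incubated for 24 h with increasing amounts of compound, up to 200 µM final, then stained with propidium iodide to detect dead cells by fluorescence.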

T1 sequence (P05556 whole entry): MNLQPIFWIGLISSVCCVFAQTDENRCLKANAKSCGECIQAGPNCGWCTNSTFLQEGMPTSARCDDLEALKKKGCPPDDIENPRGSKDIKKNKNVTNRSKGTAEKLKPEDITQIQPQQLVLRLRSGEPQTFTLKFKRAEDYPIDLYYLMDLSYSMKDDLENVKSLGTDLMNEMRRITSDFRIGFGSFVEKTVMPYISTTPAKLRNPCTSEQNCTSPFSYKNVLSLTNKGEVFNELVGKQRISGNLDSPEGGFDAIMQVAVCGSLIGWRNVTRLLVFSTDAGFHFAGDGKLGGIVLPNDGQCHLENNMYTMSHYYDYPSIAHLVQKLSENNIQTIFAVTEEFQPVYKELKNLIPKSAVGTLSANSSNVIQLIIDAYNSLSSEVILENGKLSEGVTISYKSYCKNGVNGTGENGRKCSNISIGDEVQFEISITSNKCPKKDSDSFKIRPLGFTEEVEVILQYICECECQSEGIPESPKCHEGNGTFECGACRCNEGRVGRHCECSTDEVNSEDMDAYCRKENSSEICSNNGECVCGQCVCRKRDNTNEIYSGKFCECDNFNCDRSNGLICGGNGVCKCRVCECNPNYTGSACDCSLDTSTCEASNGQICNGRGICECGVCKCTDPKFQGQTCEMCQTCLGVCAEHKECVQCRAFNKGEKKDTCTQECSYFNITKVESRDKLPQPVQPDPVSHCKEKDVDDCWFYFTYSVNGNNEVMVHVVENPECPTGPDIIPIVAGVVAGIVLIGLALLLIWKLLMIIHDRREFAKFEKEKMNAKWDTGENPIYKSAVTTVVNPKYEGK
T1 sequence (P13612 whole entry): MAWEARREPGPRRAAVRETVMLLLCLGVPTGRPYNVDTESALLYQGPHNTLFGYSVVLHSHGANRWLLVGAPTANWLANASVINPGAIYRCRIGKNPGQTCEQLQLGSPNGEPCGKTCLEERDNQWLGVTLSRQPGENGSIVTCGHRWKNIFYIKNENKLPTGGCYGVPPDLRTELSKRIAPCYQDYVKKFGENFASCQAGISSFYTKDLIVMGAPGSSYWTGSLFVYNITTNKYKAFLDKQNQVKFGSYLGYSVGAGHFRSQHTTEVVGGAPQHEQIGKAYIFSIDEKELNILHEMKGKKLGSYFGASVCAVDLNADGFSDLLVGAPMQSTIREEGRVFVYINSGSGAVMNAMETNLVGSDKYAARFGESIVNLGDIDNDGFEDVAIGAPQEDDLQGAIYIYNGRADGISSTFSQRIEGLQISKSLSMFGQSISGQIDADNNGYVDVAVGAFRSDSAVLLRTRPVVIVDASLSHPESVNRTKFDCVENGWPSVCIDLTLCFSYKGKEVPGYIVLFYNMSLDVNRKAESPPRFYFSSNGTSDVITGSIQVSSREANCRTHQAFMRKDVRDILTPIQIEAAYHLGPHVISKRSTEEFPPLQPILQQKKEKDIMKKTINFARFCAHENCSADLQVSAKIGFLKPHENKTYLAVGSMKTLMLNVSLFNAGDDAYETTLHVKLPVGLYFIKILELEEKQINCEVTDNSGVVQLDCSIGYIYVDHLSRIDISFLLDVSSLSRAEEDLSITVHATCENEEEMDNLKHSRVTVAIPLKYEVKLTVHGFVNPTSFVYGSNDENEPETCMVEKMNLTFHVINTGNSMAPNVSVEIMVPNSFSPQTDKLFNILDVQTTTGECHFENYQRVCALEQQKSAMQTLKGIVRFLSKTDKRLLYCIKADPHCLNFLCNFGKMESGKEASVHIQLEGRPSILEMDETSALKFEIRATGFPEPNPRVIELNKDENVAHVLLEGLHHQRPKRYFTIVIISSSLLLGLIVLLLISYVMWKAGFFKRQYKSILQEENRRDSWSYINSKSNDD

IC50 (Integrin alpha-4/beta-1 [1])	Activity (Integrin alpha-4/beta-1 [2])	Activity (Integrin alpha-4/beta-1 [3])	Activity (Integrin alpha-4/beta-1 [4])	Compound	inhibition (HUVEC)	Activity (CCRF-CEM)
151 µM				Cc1cccc(C)c1NC(=O)Nc1ccc(CC(=O)NCCCCCCCCCCCCN)cc1		
170 µM	inactive			Cc1cccc(C)c1NC(=O)Nc1ccc(CC(=O)Nc2ccc(OCC(=O)O)c(CCC(=O)NCCOCCOCCOCCOCCOCCN)c2)cc1		
123 µM	Active			Cc1cccc(C)c1NC(=O)Nc1ccc(CC(=O)Nc2ccc(OCC(=O)O)c(CCC(=O)NCCCCCCCCCCCCN)c2)cc1		
14.1 µM		Active	Active	Cc1cccc(C)c1NC(=O)Nc1ccc(CC(=O)Nc2ccc(OCC(=O)O)c(CCC(=O)NCCCCCCCCCCCCNC(=O)CCCC[C@@H]3SC[C@@H]4NC(=O)N[C@@H]43)c2)cc1		Non-toxic
97.7 µM		inactive	inactive	Cc1cccc(C)c1NC(=O)Nc1ccc(CC(=O)NCCCCCCCCCCCCNC(=O)CCCC[C@@H]2SC[C@@H]3NC(=O)N[C@@H]32)cc1		Non-toxic

The remaining lines, values behind:

Compound	IC50 (Integrin alpha-4/beta-1 [1])	Activity (Integrin alpha-4/beta-1 [2])	Activity (Integrin alpha-4/beta-1 [3])	Activity (Integrin alpha-4/beta-1 [4])	inhibition (HUVEC)	Activity (CCRF-CEM)
Cc1cccc(C)c1NC(=O)Nc1ccc(CC(=O)N[C@@H](CC(C)C)C(=O)N[C@@H](CC(=O)O)C(=O)N[C@H](C(=O)NCCc2ccccc2)C(C)C)cc1	36.3 µM				inactive	
Cc1cccc(C)c1NC(=O)Nc1ccc(CC(=O)Nc2ccc(OCC(=O)OC(C)(C)C)c(CCC(=O)O)c2)cc1	68.4 µM					
Cc1cccc(C)c1NC(=O)Nc1ccc(CC(=O)O)cc1	> 1000 µM					
Cc1cccc(C)c1NC(=O)Nc1ccc(CC(=O)N[C@@H](CC(C)C)C(=O)N[C@@H](CC(=O)O)C(=O)N[C@H](C(=O)NCCCCCCCCCCCCN)C(C)C)cc1	2.6 µM				inactive	
